Experimental data: ChEMBL document CHEMBL1142265, “Discovery of 4-aryl-4H-chromenes as a new series of apoptosis inducers using a cell- and caspase-based HTS assay. Part 5: modifications of the 2- and 3-positions” (Bioorg Med Chem Lett, 2008)
pEC50, pIC50: −log10 of the molar value.

Legend:
T47D [1] = assay: Induction of apoptosis in human T47D cells assessed as caspase activation by HTS assay; format: functional, cell-based
[2] = Inhibition of tubulin polymerization
T47D [3] = assay: Growth inhibition of human T47D cells; format: functional
Procedure, shortened: (§1)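 GI50 from a cell growth inhibition assay in T47D, HCT116 and SNU398 cells, run in 96-well format following an earlier protocol. Values are means of three or more experiments ± SEM.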

SNU-398 [4] = assay: Induction of apoptosis in human SNU398 cells assessed as caspase activation by HTS assay; format: functional, cell-based
SNU-398 [5] = assay: Growth inhibition of human SNU398 cells; format: functional; procedure, shortened: as §1
HCT-116 [6] = assay: Growth inhibition of human HCT116 cells; format: functional; procedure, shortened: as §1
HCT-116 [7] = assay: Induction of apoptosis in human HCT116 cells assessed as caspase activation by HTS assay; format: functional, cell-based

SMILES | pEC50 (T47D [1]) | pIC50 [2] | GI50 (T47D [3]) [nM] | pEC50 (SNU-398 [4]) | GI50 (SNU-398 [5]) [nM] | GI50 (HCT-116 [6]) [nM] | pEC50 (HCT-116 [7])
COc1cc(C2C(C#N)=C(N)Oc3c2ccc2[nH]ccc32)cc(Br)c1OC (stereo unspecified) |  | 6.30 |  |  |  |  | 
CCOC(=O)C1=C(N)Oc2c(ccc3[nH]ccc23)C1c1cc(Br)c(OC)c(OC)c1 (stereo unspecified) | 5.49 |  | 3300 | 5.66 | 1600 | 4300 | 5.52
COc1cc(C2C(C#N)=COc3c2ccc2c3ccn2C)cc(Br)c1OC (stereo unspecified) | 7.54 | > 6.30 | 6 | 7.47 | 4 | 6 | 7.42
CCn1ccc2c3c(ccc21)C(c1cc(Br)c(OC)c(OC)c1)C(C#N)=CO3 (stereo unspecified) | 7.15 |  |  | 7.06 |  |  | 6.82
COc1cc(C2C(C#N)=COc3cc(N(C)C)ccc32)cc(Br)c1OC (stereo unspecified) | 7.19 |  | 66 | 7.11 | 17 | 51 | 7.03

Continued by rising pEC50 (T47D [1]), values first:

pEC50 (T47D [1]) | pIC50 [2] | GI50 (T47D [3]) [nM] | pEC50 (SNU-398 [4]) | GI50 (SNU-398 [5]) [nM] | GI50 (HCT-116 [6]) [nM] | pEC50 (HCT-116 [7]) | SMILES
5.85 |  |  | 6.00 |  |  | 6.18 | COC(=O)C1=C(N)Oc2c(ccc3[nH]ccc23)C1c1cc(Br)c(OC)c(OC)c1 (stereo unspecified)
6.57 | 5.52 |  |  |  |  |  | N#CC1=C(N)Oc2c(ccc3[nH]ccc23)C1c1ccccc1 (stereo unspecified)
6.60 |  |  | 6.72 |  |  | 6.38 | COc1cc(C2C(C#N)=C(N3C(=O)CCC3=O)Oc3cc(N(C)C)ccc32)cc(Br)c1OC (stereo unspecified)
7.17 |  |  | 7.03 |  |  | 7.08 | COc1cc(C2C(C#N)=C(NC(=O)Nc3ccccc3)Oc3cc(N(C)C)ccc32)cc(Br)c1OC (stereo unspecified)
7.33 | > 6.30 | 73 | 7.28 | 34 | 53 | 7.18 | COc1cc(C2C(C#N)=COc3c2ccc2[nH]ccc32)cc(Br)c1OC (stereo unspecified)
